Reference: ChEMBL document CHEMBL3120083, “Discovery of N-[4-[6-tert-butyl-5-methoxy-8-(6-methoxy-2-oxo-1H-pyridin-3-yl)-3-quinolyl]phenyl]methanesulfonamide (RG7109), a potent inhibitor of the hepatitis C virus NS5B polymerase” (J Med Chem, 2014)
Converted amounts (≈) assume the structure as drawn.

Legend:
[1] = system: Hepatitis C virus; assay: Antiviral activity against Hepatitis C virus genotype 1a H77 infected in human 2209-23 cells after 72 hrs by luciferase reporter gene assay; assay type: functional, organism-based, Hepacivirus hominis; conditions: genotype 1a H77, 2209-23, 72 h
[2] = Inhibition of N-terminal 6xHis-tagged Hepatitis C virus genotype 1b Con1 NS5B polymerase containing 21-amino acid deletion at C-terminus expressed in Escherichia coli using radiolabeled UTP as substrate after 2 hrs by scintillation counting analysis; parameters: species or system Hepatitis C virus (isolate Con1)
In short: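 GT-1b Con1 NS5B polymerase (NS5B570n-Con1) activity assay run with RNA template at 3 nM and enzyme at 3 nM. IC50 reported in nM.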

[3] = Thermodynamic solubility of the compound; assay type: physicochemical; conditions: read-out: Therm_solubility
[4] = system: Hepatitis C virus; assay: Antiviral activity against Hepatitis C virus genotype 1b Con1 infected in human 2209-23 cells after 72 hrs by luciferase reporter gene assay; assay type: functional, organism-based, Hepacivirus hominis; conditions: isolate Con1, 2209-23, 72 h
In short: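 Stable GT-1b Con1 subgenomic replicon cell line expressing a renilla luciferase reporter, used as the readout of inhibition. EC50 from luciferase signal, n 2.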

[5] = system: Hepatocyte; assay: Intrinsic clearance in human hepatocytes assessed per 10^6 cells; assay type: ADME, cell-based
In short: (§1)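 Suspended hepatocytes (about 1.0×10^6 cells/mL) in Williams' medium E with glutamine, antibiotics, insulin, dexamethasone and 10% FCS, 37 °C, 5% CO2, shaken at 900 rpm. Compound at 0.1–10.0 μM. Stopped with methanol plus internal standard at 2–180 min. Parent remaining by LC/MS/MS peak area ratio, in duplicate.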

[6] = system: Hepatocyte; assay: Intrinsic clearance in rat hepatocytes assessed per 10^6 cells; assay type: ADME, cell-based; in short: as §1

SMILES	EC50 [1] [µM]	IC50 [2] [µM]	solubility thermodynamic [3] [mg/mL]	EC50 [4] [µM]	CLH [5] [uL/min/10^6 cells]	CLH [6] [uL/min/10^6 cells]
COc1c(C(C)(C)C)cc(-c2ccc[nH]c2=O)c2ncc(N3CC[C@H](CNS(C)(=O)=O)C3)cc12	0.0079	0.0002	0.011 (≈ 22.7 µM)	–	–	–
COc1c(C(F)(F)F)cc(-n2ccc(=O)[nH]c2=O)c2ncc(-c3ccc(NS(C)(=O)=O)cc3)cc12	0.821	–	–	0.057	1.5	1.8

Further lines, with some results ahead:

EC50 [1] [µM]	IC50 [2] [µM]	solubility thermodynamic [3] [mg/mL]	SMILES	EC50 [4] [µM]	CLH [5] [uL/min/10^6 cells]	CLH [6] [uL/min/10^6 cells]
> 1	0.625	0.066 (≈ 137 µM)	Cc1ccc(-c2cc(C(C)(C)C)cc3cc(N4CCCC(CNS(C)(=O)=O)C4)cnc23)c(=O)[nH]1 (stereo not given)	–	–	–
0.341	0.005	< 0.001	COc1c(C(C)(C)C)cc(-c2ccc(C)[nH]c2=O)c2ncc(C#CCCNS(C)(=O)=O)cc12	–	–	–
0.025	–	–	CC(C)(C)c1cc(-c2cc(F)c[nH]c2=O)c2ncc(-c3ccc(NS(C)(=O)=O)cc3)cc2c1	0.016	–	–
